High-throughput results from PubChem.
Compounds with a hit are over-represented: about 3.5% of the library has one in this group of screens.
Yeast life ext: extends the lifespan of yeast; S. cerevisiae growth with nicotinamide, OD615; deaD strain in restrictive glucose medium; inhibition of the nicotinamide effect, % at 10 µM; actives 0.68% (n = 130,000); AID 775;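 active means inhibition above a set limit, placed 3 SD over the median of all compounds, cut at about 26% in these data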
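Buffer or medium: CSMM-D glucose medium, restrictive; test system: modified budding yeast, DeaD strain; compound: single dose 10 µM compound, 0.25% DMSO; schedule: culture preincubation 4 h, compound exposure 48 h, both 30 °C; detection: optical density (absorbance) at 615 nm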
Yeast growth inh: chemicals that inhibit yeast BB579 growth in restrictive medium (lifespan-shortening candidates). S. cerevisiae BB579 growth, OD615, 48 h. actives 0.51% (n = 140,000). inhibition, % at 10 µM;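 active means inhibition above a set limit, 3 SD over the mean compound inhibition, cut at about 44% in these data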
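System: Saccharomyces cerevisiae DeaD strain BB579, replicative lifespan model yeast | Buffer or medium: Restrictive glucose-based CSMM-D medium | Times: 4 h preincubation and 48 h exposure at 30 °C | Detection: OD615 turbidity measurement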
HMGR II inh: blocks class II HMG-CoA reductase of Enterococcus faecalis; purified E. faecalis HMGR, NADPH absorbance 340 nm kinetic; inhibition, % at 10 µM; actives 0.41% (n = 190,000);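 active means inhibition above a set limit, the median over all tested compounds plus 3 SD, cut at about 9.5% in these data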;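 further: enzyme runs in reverse so mevalonate oxidation gives rising NADPH absorbance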
RAM inhibit: inhibitors of the yeast RAM network | S. cerevisiae dse1pr::URA3 reporter, 5-FOA growth OD615, 2 d; analog-sensitive cbk1-as2 kinase mutant strain | inhibition, % at 50 µM | actives 1.8% (n = 190,000);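 active means inhibition above a set limit, 3 SD over mean compound inhibition, cut at about 8.4% in these data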;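 further: inhibition rescues growth on 5-FOA so higher OD means more RAM inhibition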
bCat nuc transl: modulators of beta-catenin nuclear translocation | nuclear translocation activity, % at 5 µM | actives 0.3% (n = 190,000) | HeLa beta-catenin nuclear translocation, immunofluorescence imaging;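 active means nuclear translocation activity above 50% at 5 µM, with a well cell count of 50 or more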;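 further: per-cell ratio of nuclear to cytoplasmic median beta-catenin stain intensity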
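Test system: human HeLa cell line; Doses: 5 µM primary, 0.02–20 µM confirmation; Incubation: 24 h compound exposure, 37°C; Detection: beta-catenin immunofluorescence imaging with DAPI; Read-out: beta-catenin nuclear/cytoplasmic ratio, % activation.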
MT stabilizer: microtubule stabilizers in HeLa cells | % tubulin-high responders, % at 10 µM | actives 0.83% (n = 200,000) | HeLa tubulin immunostaining HCS, 24 h; share of cells brighter than vehicle mean+2SD | AID 2205;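 active means plate Z-score above 3 for both tubulin-high and condensed-nucleus cell shares, with cell loss under 80%, at 10 µM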;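 further: anti alpha tubulin signal scored within the nucleus-defined area of each cell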
Large screens that a line does not name were inactive.

CC1CC(C)CN(C(=O)c2cccc(S(=O)(=O)Nc3cc(C(F)(F)F)ccc3Cl)c2)C1 (stereo not drawn)	Yeast life ext 32.0
CCOC(=O)c1cc2cc([N+](=O)[O-])cc(OC)c2oc1=O	none (no result: Yeast life ext, Yeast growth inh)
Cc1ccc(S(=O)(=O)NCCSc2nnnn2-c2cc(C)ccc2C)cc1	RAM inhibit 10
CCCCNC(=S)N/N=C1\C(=O)c2cccc3cccc1c23	RAM inhibit 9.1 (no result: bCat nuc transl)
Cc1c(C(=O)OCC(C)C)[nH]c2c1C(=O)CC(c1ccco1)C2 (stereo not drawn)	bCat nuc transl 183
COc1ccc(S(=O)(=O)NCCSCc2ccccc2C)cc1Br	RAM inhibit 9.9
Cc1ccc(/C=C/C(=O)c2ccccc2O)cc1	none (no result: Yeast life ext, Yeast growth inh, HMGR II inh, RAM inhibit, MT stabilizer)
CCCCc1nc2sc3c(=O)n(N)cnc3c2c2c1CCC2	none (no result: Yeast life ext, Yeast growth inh)
C=CCNC1=C(Cl)C(=O)c2ccccc2C1=O	Yeast growth inh 60
CCOC(=O)CSc1nc(-c2ccccc2)nc2c1oc1ccccc12	none
N#CCCN/N=C(/Cc1nc2ccccc2[nH]1)c1ccc(Cl)cc1	HMGR II inh 9.9
Cc1cccc(CSC(Nc2ccc(F)cc2)=C(C#N)C#N)c1	none
N#CC1=C(N)N2C(=C(C#N)C1c1cccc(Br)c1)Nc1ccccc12 (stereo not drawn)	RAM inhibit 8.9
CC(C)N(Cc1nc(-c2ccccc2)no1)C(=O)CN(C)S(=O)(=O)c1ccccc1	RAM inhibit 8.7 (no result: bCat nuc transl)
CCN(CC)CCCNC1=C(Cl)C(=O)c2ccccc2C1=O	MT stabilizer 43 (no result: Yeast life ext, Yeast growth inh)
C=CCN1C(=O)C2(NNc3ccccc3O2)c2ccccc21 (stereo not drawn)	none (no result: bCat nuc transl)
O=C(O)c1cccc(S(=O)(=O)Nc2cc(Cl)ccc2Cl)c1	none (no result: Yeast life ext, Yeast growth inh, HMGR II inh, RAM inhibit, MT stabilizer)
CCn1cc(C(=O)O)c(=O)c2cnc(N3CCN(C(=S)NC(=O)c4ccccc4Cl)CC3)nc21	none (no result: Yeast life ext, Yeast growth inh, HMGR II inh, RAM inhibit, MT stabilizer)
COc1cccc(-n2c(=O)n(Cc3ccccc3)c(=O)c3[nH]cnc32)c1C	none (no result: Yeast life ext, Yeast growth inh, HMGR II inh, RAM inhibit, MT stabilizer)
O=C(Nc1ccccc1)NC1CCCc2ccccc21 (stereo not drawn)	none (no result: Yeast life ext, Yeast growth inh)
CCOC(=O)c1cnn(-c2ccccc2)c1-n1cccc1C(=O)C(=O)N(CC)CC	none (no result: Yeast life ext, Yeast growth inh)
CS(=O)(=O)Nc1ccc(C2=NN(S(C)(=O)=O)C(c3ccc4c(c3)OCO4)C2)cc1 (stereo not drawn)	none
C=C1[C@@H](OC(C)=O)CC[C@]2(C)[C@@H]1C[C@@H]1C[C@H](OC(C)=O)C(C)=C([C@@H](OC(C)=O)[C@@H]2OC(C)=O)C1(C)C	none (no result: Yeast life ext, Yeast growth inh, HMGR II inh, RAM inhibit, MT stabilizer)
COc1ccc(C(=O)Nc2ccc(C(=O)OCC(=O)c3ccccc3)cc2)cc1	none
COc1ccc(/C=C2/C(=O)OCc3cc(OC)c(OC)cc32)cc1	MT stabilizer 19.8
CCCCOc1ccc2c(C)cc(=O)oc2c1OCCCC	RAM inhibit 8.8 (no result: Yeast life ext)
C/C(=N\Nc1ccc(Cl)c(Cl)c1)c1ccc(-n2ccnc2)cc1	Yeast growth inh 95 (no result: bCat nuc transl)
O=C(N/N=C/c1ccccc1)c1c(O)c2ccccc2[nH]c1=O	Yeast life ext 58.9
Cc1oc(-c2ccc(-c3ccccc3)cc2)nc1CN1CCN(CC(=O)N(C)C)CC1	none (no result: Yeast life ext, Yeast growth inh)
CC1=C(C(=O)Nc2ccccc2C(F)(F)F)C(c2sccc2C)NC(=S)N1 (stereo not drawn)	none (no result: Yeast life ext, Yeast growth inh)
COc1cc(NS(=O)(=O)c2ccc(NC(=O)/C=C/c3cccc([N+](=O)[O-])c3)cc2)ncn1	RAM inhibit 8.9 (no result: Yeast life ext, Yeast growth inh)
Cc1ccc(C(NC(=O)NC(C)c2ccccc2)C(Cl)(Cl)Cl)cc1F (stereo not drawn)	none
CC1=C(C(=O)Nc2cccc(F)c2)C(c2ccsc2)C2=C(CC(C)(C)CC2=O)N1 (stereo not drawn)	bCat nuc transl 76, MT stabilizer 12
CCCCn1c(CN2CCN(c3cccc(Cl)c3)CC2)nc2c1c(=O)[nH]c(=O)n2C	HMGR II inh 9.8, MT stabilizer 35 (no result: Yeast life ext)
CCOC(=O)N1CCC(NC(=O)c2cc3sccc3n2CC)CC1	none
NNC(=O)c1sccc1OCc1ccc(F)cc1	none (no result: Yeast life ext, Yeast growth inh)
COc1ccc(COC(=O)C2=C(C)NC(=O)NC2c2ccc(O)c(OC)c2)cc1 (stereo not drawn)	none
